From PubChem BioAssay
ERp5 block: ERp5 (human) disulfide isomerase inhibition; ERp5 insulin aggregation, absorbance 650 nm, 90 min; inhibition, % at 9.99 µM; actives 0.05% (n = 350,000); Q15084;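 active = mean replicate inhibition above about 25%, with every replicate also reaching it, limit read from the data, passing the limit was not always enough; inconclusive = only one of those two criteria met; inactive = neither criterion met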
CFTR F508del cor: correctors of CFTR F508del function in bronchial epithelial cells. CFBE cells, YFP halide quenching; stimulated with forskolin plus potentiator P3; % fluorescence drop versus neutral controls. activity (quench increase), % at 7.58 µM. actives 0.36% (n = 350,000);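 active = mean added fluorescence quench of at least 8% versus neutral control, with both replicates also reaching 8%; inconclusive = only one of the mean or replicate conditions met; inactive = mean below 8% and not both replicates reaching 8%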;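 also: cells transiently co-express mutant CFTR-F508del with the halide-sensitive YFP; corrector assay measuring rescue of mutant channel to the surface after 24 h compound exposure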
DENV2 CPE: DENV2-induced cell death inhibition. DENV2-infected cells, cytopathic effect rescue, plate reader. CPE inhibition, % at 9.99 µM. actives 1.7% (n = 350,000). AID 651640; in the data active = CPE inhibition above about 20%, passing the limit was not always enough; inconclusive = no clear call, values can overlap the other calls; tested in BHK-21 cells
C2C12 statin: suppression of simvastatin myotoxicity; C2C12 myotubes + simvastatin, ATP luminescence, 48 h; scaled: DMSO 0, geranylgeraniol control 100; rescue of ATP level, % at 7.49 µM; actives 0.78% (n = 330,000); AID 602340;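 active = mean ATP rescue above about 67%, or every replicate alone reaching that limit, limit read from the data, passing the limit was not always enough; inconclusive = no clear call, values can overlap the other calls; inactive = mean under the limit and some replicate under it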;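 also: myotubes were challenged with 10 µM simvastatin during compound exposure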
PDI inh: blocks human protein disulfide isomerase activity; PDI insulin aggregation turbidity, A650, 90 min; P07237; inhibition, % at 10 µM; actives 0.052% (n = 350,000); AID 588391;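 active = mean inhibition across replicates of 30% or more, whatever share of single replicates reach that level; inconclusive = mean inhibition below 30% while every single replicate reaches 30%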
Target sequence (P07237 whole entry, looked up): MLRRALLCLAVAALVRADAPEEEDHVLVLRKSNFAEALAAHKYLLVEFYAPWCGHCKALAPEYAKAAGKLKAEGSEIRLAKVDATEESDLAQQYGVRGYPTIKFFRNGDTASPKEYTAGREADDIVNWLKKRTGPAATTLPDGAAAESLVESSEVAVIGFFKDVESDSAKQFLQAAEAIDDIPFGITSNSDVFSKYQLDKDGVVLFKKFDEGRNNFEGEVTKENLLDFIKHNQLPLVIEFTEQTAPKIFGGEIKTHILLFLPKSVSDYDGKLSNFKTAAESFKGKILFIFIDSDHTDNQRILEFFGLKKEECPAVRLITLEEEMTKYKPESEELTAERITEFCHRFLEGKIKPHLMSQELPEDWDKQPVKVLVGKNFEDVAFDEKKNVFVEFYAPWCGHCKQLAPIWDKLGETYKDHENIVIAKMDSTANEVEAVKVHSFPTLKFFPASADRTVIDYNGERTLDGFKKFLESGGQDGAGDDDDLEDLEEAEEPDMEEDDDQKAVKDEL
Cneo AK release: Cryptococcus neoformans lysis via adenylate kinase release. C. neoformans lysis, adenylate kinase release luminescence, 4 h; normalised: neutral wells 0, clomiphene wells 100. AID 651654. lysis activity, % at 15 µM. actives 0.2% (n = 360,000);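 active = mean lysis activity across replicates of at least 80%, whatever share of replicates individually reach that level; inactive = mean lysis activity below 80%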
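Assay system: C. neoformans cells. Amount: yeast cell density of 5 × 10^6 cells/mL. Technique: AK luminescence. Buffer or medium: YPD. Times: static 4 h at 37 °C with compound, 1 h detection. Dosing: single-point compound dose. Read-out: lysis from increased AK signal.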
Numbers stand for hits; i = inactive; ? = inconclusive; nt = no result given; ! = not confirmed by another sample. Only some compounds are listed: those with a hit (about 2.3% of all), similar ones and a draw of the others.

SMILES | ERp5 block | CFTR F508del cor | DENV2 CPE | C2C12 statin | PDI inh | Cneo AK release
COCC(=O)NC[C@H]1[C@H](c2ccc(C3=CCCC3)cc2)[C@@H](CO)N1C(C)=O | i | i | i | i | nt | i
CC1(C)CC(NC(=O)COc2ccc(Br)cc2Cl)CC(C)(C)N1 | i | i | i | i | i | i
COc1ccc(NC(=O)N(C)C[C@H]2Oc3c(NC(=O)Nc4cccc5ccccc45)cccc3C(=O)N([C@H](C)CO)C[C@H]2C)cc1 | i | i | i | ? | nt | i
CC(=O)Nc1c(C(=O)O)[nH]c2ccccc12 | nt | nt | nt | 99 | i | i
Nc1nc(-c2ccc([N+](=O)[O-])cc2)cc(=O)[nH]1 | i | nt | 133 | i | i | i
C[C@@H]1CN([C@@H](C)CO)C(=O)c2cc(NC(=O)Cc3cn(C)c4ccccc34)ccc2O[C@@H]1CN(C)Cc1ccc(Cl)c(Cl)c1 | i | i | i | i | nt | i
Cn1ccnc1SCC(=O)Nc1ccccc1 | nt | nt | nt | 137 | i | i
O=C(C[C@@H]1C[C@H]2c3cc(NC(=O)Nc4ccccc4F)ccc3O[C@H]2[C@H](CO)O1)NCC(F)(F)F | 84! | i | i | i | i | i
COCC#Cc1ccc2c(c1)O[C@@H](CN(C)Cc1ccncc1)[C@H](C)CN([C@H](C)CO)S2(=O)=O | i | i | 20 | i | nt | i
CN1CCN(C(=O)C[C@H]2CC[C@H](NS(=O)(=O)c3cccc(F)c3)[C@@H](CO)O2)CC1 | i | i | i | i | nt | i
COc1ccc(CN(C)C[C@@H]2Oc3ccc(NC(=O)C4CC4)cc3C(=O)N([C@@H](C)CO)C[C@H]2C)cc1 | ? | i | nt | i | nt | 91.9
C[C@@H]1CN([C@@H](C)CO)S(=O)(=O)c2ccc(C#Cc3cccnc3)cc2O[C@H]1CN(C)CC1CCCC1 | i | i | i | i | nt | i
O=C(O)C[C@H]1C[C@H]2c3cc(NC(=O)CC4CC4)ccc3O[C@H]2[C@H](CO)O1 | i | i | i | i | nt | i
OC[C@@H]1CC[C@@H]2O[C@H](CCc3ccc(-c4ccccc4)cc3)[C@@H](n3cc(C4CC4)nn3)C[C@@H]2O1 | i | i | 20 | nt | nt | nt
C[C@@H]1CN([C@@H](C)CO)C(=O)Cc2cc(NC(=O)Nc3ccccc3)ccc2O[C@H]1CN(C)Cc1ccc(Cl)c(Cl)c1 | i | i | 38 | i | nt | i
CC(C)CCCN1C(Nc2ccccc2)=NC[C@@H]1CC(C)C | i | i | i | i | i | i
C[C@@H]1CN([C@@H](C)CO)C(=O)Cc2cc(NC(=O)Cc3ccccc3)ccc2O[C@H]1CN(C)C(=O)Nc1ccc(C(F)(F)F)cc1 | i | i | i | i | nt | i
COCC#Cc1ccc([C@H]2[C@@H](CO)N3CCCCN(S(=O)(=O)c4ccc(OC)cc4)C[C@@H]23)cc1 | i | i | i | i | nt | i
COc1ccc(C#Cc2ccc([C@@H]3[C@H](CO)N4C(=O)CN(C(=O)c5ccncc5)C[C@@H]34)cc2)cc1 | i | i | i | nt | nt | nt
O=C(Nc1ccc(NC(=O)c2ccco2)nc1)c1ccccn1 | nt | nt | nt | 113 | i | i
O=c1[nH]c2cc(Cl)ccc2n1-c1ccccc1 | nt | nt | nt | 100 | i | i
C[C@H]1CCCCO[C@@H](CN(C)C(=O)Nc2ccc3c(c2)OCO3)[C@@H](C)CN([C@@H](C)CO)C(=O)c2cc(NS(=O)(=O)c3cccs3)ccc2O1 | i | i | ? | 83.9 | nt | i
C[C@H]1CN([C@@H](C)CO)C(=O)c2cc(NC(=O)Cn3cnnn3)ccc2O[C@H]1CN(C)C(=O)Nc1ccc(F)cc1 | i | i | i | i | nt | i
CCc1ccc(N2CC(C(=O)Nc3ccccc3N3CCCC3)CC2=O)cc1 (stereo not given) | i | 9.2 | i | i | i | i
CCCc1cn([C@H]2C[C@@H]3O[C@H](CO)CC[C@@H]3O[C@@H]2CCc2ccc(-c3ccccc3C#N)cc2)nn1 | i | i | 28 | nt | nt | nt
SMILES | ERp5 block | CFTR F508del cor | DENV2 CPE | C2C12 statin | PDI inh | Cneo AK release
CCn1ncc(N2CCOCC2)c(Cl)c1=O | i | i | i | i | i | i
CO[C@@H]1CN(C)C(=O)c2ccc(NC(=O)c3cccc(F)c3)cc2OC[C@H](C)NC[C@@H]1C | i | i | 23.6 | i | nt | i
O=c1[nH]c(=O)n(C2OC(CO)C(O)C(O)C2O)cc1F (stereo not given) | i | i | 68 | nt | nt | nt
COCC#Cc1ccc2c(c1)O[C@@H](CN(C)S(=O)(=O)c1cccc(OC)c1)[C@@H](C)CN([C@H](C)CO)S2(=O)=O | i | nt | i | i | nt | i
C[C@@H]1CN([C@@H](C)CO)C(=O)c2cc(NS(=O)(=O)c3cn(C)cn3)ccc2O[C@@H](C)CCCCO[C@@H]1CN(C)Cc1ccc(C(F)(F)F)cc1 | i | i | nt | nt | nt | 96.2
COc1ccc(/C=C/C2=NC(=C\N(C)C)/C(=O)O2)cc1 | nt | nt | nt | 114 | i | i
C[C@H]1CN([C@@H](C)CO)C(=O)c2cc(NC(=O)Cn3cnnn3)ccc2O[C@@H]1CN(C)C(=O)NC1CCCCC1 | i | i | ? | i | nt | i
COc1cc(OC)cc(-c2c(C#Cc3ccsc3)c3cc(-c4cc(OC)c(OC)c(OC)c4)ccc3n2C)c1 | i | i | 38 | i | i | i
O=c1cc(-c2ccco2)oc2c1ccc1ccccc12 | nt | nt | nt | 103 | i | i
COc1ccc(N(Cc2cc(=O)[nH]c3ccccc23)C(=O)c2ccco2)cc1 | i | nt | nt | 134.9 | i | i
COc1ccc(S(=O)(=O)N(C)C[C@H]2Oc3ccc(NS(=O)(=O)c4ccc(F)cc4)cc3CC(=O)N([C@@H](C)CO)C[C@@H]2C)cc1 | i | i | 77 | i | nt | nt
O=C(c1ccccn1)N1CC2(C1)[C@H](c1ccccc1)[C@@H](CO)N2Cc1ccc(F)cc1 | i | i | 39 | nt | nt | nt
C[C@@H]1CN([C@@H](C)CO)C(=O)Cc2cc(NS(=O)(=O)c3ccc(Cl)cc3)ccc2O[C@@H]1CN(C)C(=O)Nc1ccccc1 | i | i | i | i | nt | i
CCCNC(=O)N1[C@H](CO)[C@@H]2c3ccccc3N(C(=O)c3ccccc3)C[C@@H]21 | i | i | i | i | nt | i
COc1cc(C(=O)NCC2CCCO2)ccc1OCc1ccc(Cl)cc1Cl (stereo not given) | i | i | i | i | i | nt
CCCC(=O)N1CC2(CCN(C(=O)C3CCC3)CC2)c2c(n(C)c3cc(OC)ccc23)[C@@H]1CO | nt | i | 22 | nt | nt | nt
CN1CCN(C(=O)C[C@@H]2C[C@H]3c4cc(NC(=O)c5ccc6c(c5)OCO6)ccc4O[C@H]3[C@H](CO)O2)CC1 | i | i | i | i | nt | i
